Source: PubChem BioAssay (The Scripps Research Institute Molecular Screening Center)
Most compounds without a hit are left out; they make up all but 1.9% or so of the library.
M5 antag – human M5 muscarinic receptor antagonists, primary screen, CHO cells, Fluo-8 calcium fluorescence; AID 624040, 2012; actives 0.59% (n = 360,000); inhibition, % at 3 µM; CHO-hM5 cells, ACh EC80;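 active = inhibition above a per-plate cutoff, the mean of that plate's test compounds plus 3 SD, cut at about 27% in these data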
CHRM4 agonist – human M4 muscarinic receptor agonists, primary screen, CHO-K1 cells, Fluo-8 calcium fluorescence | AID 624127, 2012 | activation, % at 3 µM | actives 0.14% (n = 360,000) | Muscarinic acetylcholine receptor M4 (Homo sapiens), P08173 | CHO-K1 hM4/Gqi5; vehicle 0%, full acetylcholine response 100%;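 active = activation above the run mean over all test wells plus 3 SD, cut at about 32% in these data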;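 note: peak over basal fluorescence ratio per well then scaled between controls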
Target sequence (P08173 whole entry, looked up): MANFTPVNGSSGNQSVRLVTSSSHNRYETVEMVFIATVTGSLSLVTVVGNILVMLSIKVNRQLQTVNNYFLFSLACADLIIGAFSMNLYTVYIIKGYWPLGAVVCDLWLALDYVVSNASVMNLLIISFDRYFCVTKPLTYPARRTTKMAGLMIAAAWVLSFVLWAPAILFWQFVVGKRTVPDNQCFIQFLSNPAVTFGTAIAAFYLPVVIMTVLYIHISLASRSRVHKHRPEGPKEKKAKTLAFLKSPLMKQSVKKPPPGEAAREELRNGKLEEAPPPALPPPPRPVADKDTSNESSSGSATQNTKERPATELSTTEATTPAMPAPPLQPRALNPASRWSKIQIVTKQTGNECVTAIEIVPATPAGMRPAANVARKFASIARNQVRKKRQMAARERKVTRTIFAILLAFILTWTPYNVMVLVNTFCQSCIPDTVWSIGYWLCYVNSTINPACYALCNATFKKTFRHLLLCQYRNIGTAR
CHRM5 PAM – human M5 muscarinic receptor positive allosteric modulators, primary screen, CHO-K1 cells, Fluo-8 calcium fluorescence; activation, % at 3 µM; AID 624038, 2012; CHO-K1 hM5, ACh EC20 PAM; 0% = ACh EC20, 100% = ACh EC100; actives 0.3% (n = 360,000);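 active = activation above the run cutoff, the mean activation of all test compounds plus 3 SD, cut at about 18% in these data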
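Assay system – human M5 receptor in CHO-K1 cells · Read-out – % activation, ACh-normalized · Technique – Fluo-8 calcium fluorescence · Dosing – single-point, 3 µM nominal · Incubation – Fluo-8 loading 80 min at 37 °C plus 30 min room temperature · Repeats – singlicate, one well per test compound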
M5 ag – human M5 muscarinic receptor agonists, primary screen, CHO-K1 cells, Fluo-8 calcium fluorescence; CHO-K1 hM5 cells; 0% DMSO wells, 100% maximal acetylcholine response; activation, % at 3 µM; actives 0.19% (n = 360,000); AID 624037, 2012;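 active = activation above the run's mean over test compounds plus 3 SD, cut at about 23% in these data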;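 note: signal is peak over basal fluorescence ratio across the kinetic read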
CHRM4 antagonist – human M4 muscarinic receptor antagonists, primary screen, CHO cells, Fluo-8 calcium fluorescence; Muscarinic acetylcholine receptor M4 (Homo sapiens), P08173; CHO-hM4 cells, ACh EC80; inhibition, % at 3 µM; actives 0.73% (n = 360,000); AID 624125, 2012;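 active = inhibition above its plate's cutoff, the mean inhibition of sample wells plus 3 SD, cut at about 27% in these data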
CHRM4 PAM – human M4 muscarinic receptor positive allosteric modulators, primary screen, CHO-K1 cells, Fluo-8 calcium fluorescence. CHO-K1 hM4/Gqi5, ACh EC20; 0% = ACh EC20, 100% = maximal ACh. activation, % at 3 µM. actives 0.4% (n = 360,000);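 active = activation above its plate's cutoff, the mean activation of sample wells plus 3 SD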
Numbers stand for hits; ! = not confirmed by another sample.

Screening Cc1ccc2c(c1)[C@H]1[C@H](CO2)[C@H](c2ccccc2)[C@]2(C)C(=O)Nc3ccccc3C(=O)N12 returned M5 antag inactive, CHRM4 agonist inactive, CHRM5 PAM inactive, M5 ag inactive, CHRM4 antagonist 60.3 and CHRM4 PAM inactive.
Screening Cc1c(OC(C)C(=O)NCc2cccnc2)ccc2c3c(c(=O)oc12)CCCC3 (stereo unspecified) returned M5 antag inactive, CHRM4 agonist inactive, CHRM5 PAM inactive, M5 ag inactive, CHRM4 antagonist inactive and CHRM4 PAM inactive.
`COc1cc([N+](=O)[O-])ccc1NC(=O)CN1CCN(C(=O)c2ccco2)CC1` gave M5 antag inactive, CHRM4 agonist inactive, CHRM5 PAM inactive, M5 ag inactive, CHRM4 antagonist inactive and CHRM4 PAM inactive.
For CCOC(=O)c1sc(NC(=O)CCc2ccccc2)nc1C the results were M5 antag inactive, CHRM4 agonist inactive, CHRM5 PAM inactive, M5 ag inactive, CHRM4 antagonist inactive and CHRM4 PAM inactive.
For CN(CC(=O)Nc1ccc(N2CCOCC2)cc1)CC(=O)Nc1cccc(C#N)c1 the results were M5 antag inactive, CHRM4 agonist inactive, CHRM5 PAM inactive, M5 ag inactive, CHRM4 antagonist inactive and CHRM4 PAM 23.
CCc1ccc(OCC(=O)NNC(=O)c2cnccn2)c(Br)c1 was read as M5 antag inactive, CHRM4 agonist inactive, CHRM5 PAM inactive, M5 ag inactive, CHRM4 antagonist inactive and CHRM4 PAM 20.
`Clc1ccc(OCCn2ccnc2)c(Br)c1` gave M5 antag inactive, CHRM4 agonist inactive, CHRM5 PAM 27, M5 ag inactive, CHRM4 antagonist inactive and CHRM4 PAM inactive.
`CC(C)(C)c1ccc(Cn2ccc(-c3ccc4c(c3)OCO4)n2)cc1` gave M5 antag inactive, CHRM4 agonist inactive, CHRM5 PAM inactive, M5 ag inactive, CHRM4 antagonist inactive and CHRM4 PAM inactive.
Screening O=C(NCc1ccco1)c1ccc2c(=O)n(Cc3ccco3)c(SCC(=O)N3CCCC3)nc2c1 returned M5 antag inactive, CHRM4 agonist inactive, CHRM5 PAM inactive, M5 ag inactive, CHRM4 antagonist 42 and CHRM4 PAM inactive.
`CC1CCCN(c2ccc(C(=O)OCC(=O)N3c4ccccc4Sc4ccccc43)cc2[N+](=O)[O-])C1` (stereo unspecified) gave M5 antag inactive, CHRM4 agonist inactive, CHRM5 PAM inactive, M5 ag inactive, CHRM4 antagonist 30 and CHRM4 PAM inactive.
Screening CC(OC(=O)Cc1n[nH]c(=O)c2ccccc12)C(=O)Nc1ccc(Cl)cn1 (stereo unspecified) returned M5 antag inactive, CHRM4 agonist inactive, CHRM5 PAM 19, M5 ag inactive, CHRM4 antagonist inactive and CHRM4 PAM inactive.
Screening CCOC(=O)c1ccc(NC(=O)c2nc[nH]c2C(=O)NCCCNC(=O)c2[nH]cnc2C(=O)Nc2ccc(C(=O)OCC)cc2)cc1 returned M5 antag inactive, CHRM4 agonist inactive, CHRM5 PAM inactive, M5 ag inactive, CHRM4 antagonist inactive and CHRM4 PAM inactive.
COc1cccc(NC(=O)COc2ccc(C(=S)N3CCN(C)CC3)cc2OC)c1 was read as M5 antag inactive, CHRM4 agonist inactive, CHRM5 PAM inactive, M5 ag inactive, CHRM4 antagonist inactive and CHRM4 PAM inactive.
CC(=O)c1c(C)[nH]c(C(=O)O)c1C was read as M5 antag inactive, CHRM4 agonist inactive, CHRM5 PAM inactive, M5 ag inactive, CHRM4 antagonist inactive and CHRM4 PAM inactive.
For Cc1onc(-c2c(Cl)cccc2Cl)c1C(=O)N=C(N)N1CC(C)OC(C)C1 (stereo unspecified) the results were M5 antag inactive, CHRM4 agonist inactive, CHRM5 PAM inactive, M5 ag inactive, CHRM4 antagonist inactive and CHRM4 PAM inactive.
Screening CC[C@@H](C)[C@H](NC(=O)OC(C)(C)C)c1nnc(S(=O)(=O)Cc2cc(C)ccc2C)o1 returned M5 antag inactive, CHRM4 agonist inactive, CHRM5 PAM inactive, M5 ag inactive, CHRM4 antagonist 48 and CHRM4 PAM inactive.
